Measurements pooled from the literature.
Lines come from different studies, so protocols differ.
CA9: Carbonic anhydrase 9 (CA9, Homo sapiens, UniProt Q16790)
MAOB: Amine oxidase [flavin-containing] B (MAOB, Homo sapiens, UniProt P27338)
PADI4: Protein-arginine deiminase type-4 (PADI4, Homo sapiens, UniProt Q9UM07)
Pancreatic alpha-amylase: Pancreatic alpha-amylase (Homo sapiens, UniProt P04746)
ALDH1A3: Retinaldehyde dehydrogenase 3 (ALDH1A3, Homo sapiens, UniProt P47895)
CHRM4: Muscarinic acetylcholine receptor M4 (CHRM4, Homo sapiens, UniProt P08173)
Comt: Catechol O-methyltransferase (Comt, Rattus norvegicus, UniProt P22734)
HDAC9: Histone deacetylase 9 (HDAC9, Homo sapiens, UniProt Q9UKV0)

Compound	target	test	conditions	IC50
O=C(O)c1ccc(Nc2nc(-c3cc4cc(Br)ccc4oc3=O)cs2)cc1	CA9	enzyme activity, inhibitor		4.38 µM
O=C(Nc1ccc(F)c(F)c1)c1ccc2c(c1)C(=O)NC2=O	MAOB	enzyme activity, inhibitor		0.024 µM
N=C(CCl)NCCC[C@H](NC(=O)c1cccc(NC(=O)c2cc3c(s2)CCC3)c1)C(=O)NCc1ccccc1	PADI4	enzyme activity, inhibitor, fluorescence	with preincubation	0.454 µM
COc1cc(/C=N/NC(=S)NN=Cc2cccs2)ccc1Oc1ccnc2cc(Cl)ccc12	Pancreatic alpha-amylase	enzyme activity, inhibitor, absorbance		60 µM
O=C(Nc1ccc(F)c(Cl)c1)c1ccc2c(c1)C(=O)NC2=O	MAOB	enzyme activity, inhibitor		0.015 µM
COc1cc(/C=N/NC(=S)NN=Cc2ccc(CO)o2)ccc1Oc1ccnc2cc(Cl)ccc12	Pancreatic alpha-amylase	enzyme activity, inhibitor, absorbance		46.4 µM
COc1nc2ccc(Br)cc2cc1[C@@H](c1ccccc1)[C@@](O)(CCN(C)C)c1cccc2ccccc12	ALDH1A3	enzyme activity, inhibitor		< 10 µM
COc1cc(/C=N/NC(=S)N/N=C/c2ccccc2)ccc1Oc1ccnc2cc(Cl)ccc12	Pancreatic alpha-amylase	enzyme activity, inhibitor, absorbance		46.4 µM
O=C(CCNC(=O)CNC(=O)CC(c1ccccc1)(c1ccccc1)c1ccccc1)NCC1CCN(Cc2ccc(F)cc2)CC1	CHRM4	ligand displacement, radioligand	cell membranes	11.6 µM
O=C(O)c1cc(O)c(O)c(O)c1	Comt	enzyme activity, inhibitor		709 µM
O=C(N[C@@H](CSCc1ccc([N+](=O)[O-])cc1)C(=O)NO)c1ccccc1	Lactoylglutathione lyase (GLO1, Homo sapiens, UniProt Q04760)	enzyme activity, inhibitor		0.952 µM
N=C(CCl)NCCC[C@H](NC(=O)c1ccc2cc(Br)ccc2c1)C(=O)NCc1ccccc1	PADI4	enzyme activity, inhibitor, fluorescence	with preincubation	0.393 µM
NC/C(=C\F)COc1cccc(Cn2c(=S)[nH]c(=O)c3[nH]cnc32)c1	MAOB	enzyme activity, inhibitor		13 µM
CCCC[C@@H](NC(=O)[C@@H](Cc1cn(C(=O)OC)c2ccccc12)NC(=O)[C@H](CC(C)(C)C)NC(=O)N1[C@H](C)CCC[C@@H]1C)C(=O)O	Endothelin receptor type B (EDNRB, Homo sapiens, UniProt P24530)	ligand displacement, radioligand	cell membranes	0.00329 µM
O=C(Nc1ccccc1)c1ccc2c(c1)C(=O)NC2=O	MAOB	enzyme activity, inhibitor		3.25 µM
NS(=O)(=O)c1ccc(Nc2nc(-c3cc4cc(Br)ccc4oc3=O)cs2)c(Br)c1	CA9	enzyme activity, inhibitor		0.86 µM
COc1cc(/C=N/NC(=S)N/N=C\c2ccc(CCl)cc2)ccc1Oc1ccnc2cc(Cl)ccc12	Pancreatic alpha-amylase	enzyme activity, inhibitor, absorbance		58.4 µM
CN1CCC(CNc2ccc3ncc(-c4cccc(OC(F)(F)F)c4)n3n2)CC1	Beta-1 adrenergic receptor (ADRB1, Homo sapiens, UniProt P08588)	cAMP, antagonist		6.75 µM
N=C(CCl)NCCC[C@H](NC(=O)c1ccc2cc(O)ccc2c1)C(=O)NCc1ccccc1	PADI4	enzyme activity, inhibitor, fluorescence	with preincubation	0.24 µM
O=C1Nc2ccc(I)cc2/C1=C/c1cc(Br)c(O)c(Br)c1	Dual specificity tyrosine-phosphorylation-regulated kinase 4 (DYRK4, Homo sapiens, UniProt Q9NR20)	enzyme activity, inhibitor		4.94 µM

Compound	target	test	conditions	IC50
Nc1nc2c(s1)C(c1ccccc1Cl)CC(=O)N2 (stereo not drawn)	ALDH1A3	enzyme activity, inhibitor		< 10 µM
N=C(CCl)NCCC[C@H](NC(=O)c1cnc2cc(O)ccc2c1)C(=O)NCc1ccccc1	PADI4	enzyme activity, inhibitor, fluorescence	with preincubation	0.342 µM
COc1cc(/C=N/NC(=S)N/N=C/c2ccc(F)cc2)ccc1Oc1ccnc2cc(Cl)ccc12	Pancreatic alpha-amylase	enzyme activity, inhibitor, absorbance		54.3 µM
N=C(CCl)NCCC[C@H](NC(=O)c1ccc(O)cc1)c1nc2ccccc2[nH]1	PADI4	enzyme activity, inhibitor, fluorescence	with preincubation	0.718 µM
CC(C)N(CCC(=O)c1ccc2ccccc2c1)Cc1ccccc1	ALDH1A3	enzyme activity, inhibitor		< 10 µM
O=C(Nc1ccc(Cl)c(F)c1)c1ccc2c(c1)C(=O)NC2=O	MAOB	enzyme activity, inhibitor		0.029 µM
C[C@@]12C[C@@]3(O)O[C@@H](O1)[C@]1(COC(=O)c4ccccc4)[C@H]3C[C@@]12O[C@@H]1O[C@H](COC(=O)c2cc(O)c(O)c(O)c2)[C@@H](O)[C@H](O)[C@H]1O	Comt	enzyme activity, inhibitor		16.2 µM
COc1cc(/C=N/NC(=S)NN=Cc2sccc2C)ccc1Oc1ccnc2cc(Cl)ccc12	Pancreatic alpha-amylase	enzyme activity, inhibitor, absorbance		53.6 µM
N=C(CCl)NCCC[C@H](NC(=O)c1ccc2cc(O)ccc2n1)C(=O)NCc1ccccc1	PADI4	enzyme activity, inhibitor, fluorescence	with preincubation	0.56 µM
COc1cc(/C=N/NC(=S)NN=Cc2scnc2C)ccc1Oc1ccnc2cc(Cl)ccc12	Pancreatic alpha-amylase	enzyme activity, inhibitor, absorbance		57.1 µM
O=C(CCNC(=O)CNC(=O)CC(c1ccccc1)(c1ccccc1)c1ccccc1)NC[C@@H]1CCCN(Cc2ccc(F)nc2)C1	CHRM4	ligand displacement, radioligand	cell membranes	> 30 µM
COc1ccc(N(Cc2csc(-c3ccccc3)n2)C(=O)CCCCCC(=O)NO)cc1	HDAC9	enzyme activity, inhibitor		> 10 µM
COc1ccc2cc(C(=O)N[C@@H](CCCNC(=N)CCl)C(=O)NCc3ccccc3)[nH]c2c1	PADI4	enzyme activity, inhibitor, fluorescence	with preincubation	0.362 µM
O=C(NO)c1ccc(Cn2cnc3c(Nc4cccc([N+](=O)[O-])c4)ncnc32)cc1	HDAC9	enzyme activity, inhibitor		0.677 µM
N=C(CCl)NCCC[C@H](NC(=O)c1cccc(-c2ccc(O)cc2)c1)C(=O)NCc1ccccc1	PADI4	enzyme activity, inhibitor, fluorescence	with preincubation	0.524 µM
CS(=O)(=O)Nc1ccc(Nc2nc(-c3cc4cc(Br)ccc4oc3=O)cs2)cc1Oc1ccccc1	CA9	enzyme activity, inhibitor		5.74 µM
COc1ccc(N(Cc2csc(-c3ccc(C)cc3)n2)C(=O)CCCCCC(=O)NO)cc1	HDAC9	enzyme activity, inhibitor		> 10 µM
COc1cc(/C=N/NC(=S)NN=Cc2ccncc2)ccc1Oc1ccnc2cc(Cl)ccc12	Pancreatic alpha-amylase	enzyme activity, inhibitor, absorbance		49.7 µM
O=C(Nc1ccc(Cl)c(Cl)c1)c1ccc2c(c1)C(=O)NC2=O	MAOB	enzyme activity, inhibitor		0.014 µM
